Results from the M2OR odorant receptor database.
Where a chain is given by its changes, count along the chain named.

Columns and labels:
Details in all cases: stereoisomer not certain
[1] = target: T1, OR2B3 (Homo sapiens) (UniProt O76000)
T1 sequence (whole entry): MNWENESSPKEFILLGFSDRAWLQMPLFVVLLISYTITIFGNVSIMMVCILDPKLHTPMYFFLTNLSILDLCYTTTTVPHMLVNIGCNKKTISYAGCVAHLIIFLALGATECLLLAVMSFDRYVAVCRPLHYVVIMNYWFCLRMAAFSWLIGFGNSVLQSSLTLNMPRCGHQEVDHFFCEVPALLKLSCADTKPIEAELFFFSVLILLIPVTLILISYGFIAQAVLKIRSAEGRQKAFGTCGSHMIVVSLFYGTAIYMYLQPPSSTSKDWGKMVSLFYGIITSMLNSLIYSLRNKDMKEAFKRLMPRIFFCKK
Summary of the method: (§1)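 Each receptor–molecule pair is labelled responsive or non-responsive (inactive) according to whether the original authors judged the measured signal statistically different from baseline. The data were taken from the main text and supplementary material of published papers and checked for typos and inconsistencies. Assay methods differed by source, with transient luciferase assays in mammalian cell lines being common.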

[2] = target: T2, OR2B6 (Homo sapiens) (UniProt P58173)
T2 sequence (whole entry): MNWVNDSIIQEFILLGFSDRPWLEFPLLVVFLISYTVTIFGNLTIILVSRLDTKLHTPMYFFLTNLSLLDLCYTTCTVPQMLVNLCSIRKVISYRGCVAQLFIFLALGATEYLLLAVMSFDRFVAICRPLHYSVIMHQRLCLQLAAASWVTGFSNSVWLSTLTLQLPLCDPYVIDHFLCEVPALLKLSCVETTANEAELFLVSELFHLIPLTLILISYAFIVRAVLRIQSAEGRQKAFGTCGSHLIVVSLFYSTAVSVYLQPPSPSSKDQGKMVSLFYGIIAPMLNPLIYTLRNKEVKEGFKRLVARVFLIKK
Summary of the method: as §1

[3] = target: T3, OR2C1 (Homo sapiens) (UniProt O95371)
T3 sequence (whole entry): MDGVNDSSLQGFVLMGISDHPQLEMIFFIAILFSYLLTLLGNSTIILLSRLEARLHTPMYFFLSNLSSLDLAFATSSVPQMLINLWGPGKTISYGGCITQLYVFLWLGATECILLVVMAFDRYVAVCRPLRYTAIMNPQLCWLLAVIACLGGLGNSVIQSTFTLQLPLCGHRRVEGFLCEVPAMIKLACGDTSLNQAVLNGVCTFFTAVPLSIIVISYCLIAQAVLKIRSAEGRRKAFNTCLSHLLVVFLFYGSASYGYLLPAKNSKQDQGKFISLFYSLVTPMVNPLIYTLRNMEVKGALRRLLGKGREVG
Summary of the method: as §1

[4] = target: T4, OR2C3 (Homo sapiens) (UniProt Q8N628)
T4 sequence (whole entry): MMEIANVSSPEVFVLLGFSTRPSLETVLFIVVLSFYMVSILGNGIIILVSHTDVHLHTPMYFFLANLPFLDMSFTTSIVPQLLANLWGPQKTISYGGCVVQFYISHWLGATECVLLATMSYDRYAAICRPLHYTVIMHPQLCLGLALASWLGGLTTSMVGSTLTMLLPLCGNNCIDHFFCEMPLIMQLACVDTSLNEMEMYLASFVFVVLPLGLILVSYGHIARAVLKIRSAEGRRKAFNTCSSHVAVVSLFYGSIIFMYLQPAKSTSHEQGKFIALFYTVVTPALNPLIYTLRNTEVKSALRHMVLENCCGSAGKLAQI
Summary of the method: as §1

[5] = target: T5, OR2D2 (Homo sapiens) (UniProt Q9H210)
T5 sequence (whole entry): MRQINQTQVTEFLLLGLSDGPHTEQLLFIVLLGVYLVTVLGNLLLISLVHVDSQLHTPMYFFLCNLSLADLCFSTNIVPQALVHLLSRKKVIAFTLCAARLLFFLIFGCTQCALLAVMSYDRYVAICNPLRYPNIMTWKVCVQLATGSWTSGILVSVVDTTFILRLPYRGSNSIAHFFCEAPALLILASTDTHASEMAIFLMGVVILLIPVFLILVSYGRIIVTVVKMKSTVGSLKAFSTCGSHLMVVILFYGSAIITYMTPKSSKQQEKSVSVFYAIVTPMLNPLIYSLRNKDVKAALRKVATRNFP
Summary of the method: as §1

[6] = target: T6, OR2D3 (Homo sapiens) (UniProt Q8NGH3)
T6 sequence (whole entry): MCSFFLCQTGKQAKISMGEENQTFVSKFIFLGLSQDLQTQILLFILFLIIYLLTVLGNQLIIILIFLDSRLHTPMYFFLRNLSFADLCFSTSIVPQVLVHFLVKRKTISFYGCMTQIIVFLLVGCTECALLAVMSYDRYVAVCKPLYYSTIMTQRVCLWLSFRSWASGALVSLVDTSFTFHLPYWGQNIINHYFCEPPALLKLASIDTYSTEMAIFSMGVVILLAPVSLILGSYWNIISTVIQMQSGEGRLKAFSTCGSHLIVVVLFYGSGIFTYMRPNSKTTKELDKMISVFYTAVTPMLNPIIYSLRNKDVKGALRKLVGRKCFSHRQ
Summary of the method: as §1

[7] = test system: T7, OR2BB
T7 sequence (whole entry): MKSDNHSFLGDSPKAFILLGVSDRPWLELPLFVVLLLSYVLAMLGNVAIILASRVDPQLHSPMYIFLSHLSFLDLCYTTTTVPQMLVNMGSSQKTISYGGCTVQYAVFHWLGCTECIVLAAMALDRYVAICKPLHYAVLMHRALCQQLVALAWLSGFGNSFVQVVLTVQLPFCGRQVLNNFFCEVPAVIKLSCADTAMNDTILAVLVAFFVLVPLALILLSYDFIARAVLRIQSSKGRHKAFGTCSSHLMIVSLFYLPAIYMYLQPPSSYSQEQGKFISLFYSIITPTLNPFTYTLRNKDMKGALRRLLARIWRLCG
Summary of the method: as §1

[8] = test system: T8, OR2BB; remark: listed apart in the source
T8 sequence (whole entry): T7 sequence (whole entry) with D223G, T293I, D300G
Summary of the method: as §1

[9] = test system: T9, OR2BB; remark: listed apart in the source
T9 sequence (whole entry): T7 sequence (whole entry) with D223G
Summary of the method: as §1

[10] = test system: OR2BB; remark: listed apart in the source
Summary of the method: as §1
Target sequence in this assay (as listed by the source): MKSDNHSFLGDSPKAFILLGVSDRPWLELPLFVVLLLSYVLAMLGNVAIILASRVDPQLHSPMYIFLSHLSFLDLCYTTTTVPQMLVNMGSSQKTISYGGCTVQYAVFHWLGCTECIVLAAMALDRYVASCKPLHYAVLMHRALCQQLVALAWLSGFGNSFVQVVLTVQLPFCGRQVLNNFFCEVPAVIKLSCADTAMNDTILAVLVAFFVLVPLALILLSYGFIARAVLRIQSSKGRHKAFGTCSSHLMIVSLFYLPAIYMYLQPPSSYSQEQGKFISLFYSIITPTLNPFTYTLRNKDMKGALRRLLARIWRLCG

[11] = test system: T10, OR2C1
T10 sequence (whole entry): T3 sequence (whole entry) with C149W
Summary of the method: as §1

[12] = test system: T11, OR2C3
T11 sequence (whole entry): T4 sequence (whole entry) with T20A, P68S, L289V
Summary of the method: as §1

[13] = test system: T12, OR2C3; remark: listed apart in the source
T12 sequence (whole entry): T4 sequence (whole entry) with P68S
Summary of the method: as §1

[14] = test system: T13, OR2D2 S148P I163T M202T
T13 sequence (whole entry): T5 sequence (whole entry) with S148P, I163T, M202T
Summary of the method: as §1

[15] = test system: T14, OR2D3 R155W
T14 sequence (whole entry): T6 sequence (whole entry) with R155W
Summary of the method: as §1

[16] = test system: T15, OR2C1; remark: listed apart in the source
T15 sequence (whole entry): T3 sequence (whole entry) with G16S, C149W, C169Y, R229H
Summary of the method: as §1

[17] = test system: OR2C1; remark: listed apart in the source
Summary of the method: as §1
Target sequence in this assay (as listed by the source): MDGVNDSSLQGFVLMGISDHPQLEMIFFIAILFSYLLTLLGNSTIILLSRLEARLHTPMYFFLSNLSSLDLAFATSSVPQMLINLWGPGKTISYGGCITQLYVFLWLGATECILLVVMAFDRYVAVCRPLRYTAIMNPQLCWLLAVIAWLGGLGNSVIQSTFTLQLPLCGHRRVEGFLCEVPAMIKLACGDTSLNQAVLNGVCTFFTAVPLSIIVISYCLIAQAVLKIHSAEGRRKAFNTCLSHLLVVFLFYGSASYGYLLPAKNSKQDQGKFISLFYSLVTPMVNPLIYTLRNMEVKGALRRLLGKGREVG

[18] = test system: OR2C1; remark: listed apart in the source
Summary of the method: as §1
Target sequence in this assay (as listed by the source): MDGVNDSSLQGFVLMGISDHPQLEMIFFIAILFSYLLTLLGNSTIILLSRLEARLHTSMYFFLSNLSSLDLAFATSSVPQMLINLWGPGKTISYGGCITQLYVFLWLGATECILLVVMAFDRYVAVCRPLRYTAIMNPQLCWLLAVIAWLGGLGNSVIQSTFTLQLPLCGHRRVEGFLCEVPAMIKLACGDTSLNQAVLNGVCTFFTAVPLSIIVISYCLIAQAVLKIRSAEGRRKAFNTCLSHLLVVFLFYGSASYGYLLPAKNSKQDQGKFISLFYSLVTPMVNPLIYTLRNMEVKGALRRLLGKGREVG

[19] = test system: OR2C1; remark: listed apart in the source
Summary of the method: as §1
Target sequence in this assay (as listed by the source): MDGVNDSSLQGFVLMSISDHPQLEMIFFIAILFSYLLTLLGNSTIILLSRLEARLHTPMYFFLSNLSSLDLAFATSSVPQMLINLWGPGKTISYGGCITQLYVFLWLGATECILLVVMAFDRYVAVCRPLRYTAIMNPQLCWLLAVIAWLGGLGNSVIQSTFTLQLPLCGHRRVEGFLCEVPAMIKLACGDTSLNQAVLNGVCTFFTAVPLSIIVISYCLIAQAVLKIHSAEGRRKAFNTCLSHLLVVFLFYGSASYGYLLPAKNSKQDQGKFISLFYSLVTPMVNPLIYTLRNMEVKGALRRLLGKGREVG

[20] = test system: OR2C1; remark: listed apart in the source
Summary of the method: as §1
Target sequence in this assay (as listed by the source): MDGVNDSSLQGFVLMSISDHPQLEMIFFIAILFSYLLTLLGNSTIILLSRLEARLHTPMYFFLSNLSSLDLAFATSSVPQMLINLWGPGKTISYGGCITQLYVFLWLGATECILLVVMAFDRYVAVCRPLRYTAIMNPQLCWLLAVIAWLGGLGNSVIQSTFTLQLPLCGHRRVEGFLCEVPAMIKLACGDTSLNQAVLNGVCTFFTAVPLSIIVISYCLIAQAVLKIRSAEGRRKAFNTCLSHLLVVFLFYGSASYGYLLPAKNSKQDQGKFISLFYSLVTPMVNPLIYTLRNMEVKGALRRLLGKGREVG

Measured: odorant receptor agonist call;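 further: active if original authors judged signal statistically different from baseline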

CCC(S)C(C)CO (centres undefined)
inactive: [1] | [2] | [3] | [4] | [5] | [6]

CCCCOC=O
inactive: [3]

CCCCCCOC(C)=O
inactive: [3]

O=C1CCOc2ccccc21
inactive: [3]

CC(=O)c1c(C)c([N+](=O)[O-])c(C(C)(C)C)c([N+](=O)[O-])c1C
inactive: [2] | [3] | [4] | [5] | [6]

CC(CO)CS (centres undefined)
inactive: [1] | [2] | [3] | [4] | [5] | [6]

CCC(=O)C(=O)CC
inactive: [3]

O=c1ccc2ccccc2o1
active: [8] | [9]
inactive: [7] | [10] | [3]

CCCCCCCCCC(=O)[O-].[H+]
inactive: [3]

c1ccccc1
inactive: [3]

CCCCCC(S)C(C)CO (centres undefined)
inactive: [1] | [2] | [3] | [4] | [5] | [6]

CC(=O)OCC=C(C)C
inactive: [3]

c1ccc2ncccc2c1
active: [8] | [9]
inactive: [7] | [10]

CC1CCCCCCCCCCCCC(=O)C1 (centres undefined)
inactive: [2] | [3] | [4] | [5] | [6]

CCCCCO
inactive: [3]

CC1=NC(C)C(C)S1 (centres undefined)
not listed: [4] | [8] | [10] | [16] | [17] | [18] | [19] | [20]
inactive: all other assays above

CCCCCC(=O)C(C)C(C)=O (centres undefined)
inactive: [1] | [2] | [3] | [4] | [5] | [6]

c1coc(CSSCc2ccco2)c1
inactive: [11] | [16]
active: [8] | [9]

CCCCC(S)C(C)CO (centres undefined)
inactive: [1] | [2] | [3] | [4] | [5] | [6]

CCCCCC1=C(C)CCC1=O
inactive: [3]

CC(=O)OCc1ccccc1
inactive: [1] | [3]

Cc1cnc(C)c(C)n1
not listed: [4] | [8] | [10] | [16] | [17] | [18] | [19] | [20]
inactive: all other assays above

CCCCCOC(=O)CCCCC
inactive: [3]

CCCCCCC(=O)[O-].[H+]
inactive: [3]

CCCCC(=O)CC
inactive: [3]

CCCCCCCCS
active: [17] | [11] | [18] | [19] | [20] | [16]

O=C([O-])C[SH2+]
active: [11]
inactive: [16]
